The text below walks through data of ChEMBL document CHEMBL2069262, “Stimulation of Glucose-Dependent Insulin Secretion by a Potent, Selective sst3 Antagonist” (ACS Med Chem Lett, 2012).

The term Cmax denotes the highest concentration seen after dosing. By IC50 is commonly meant the midpoint of a concentration-inhibition curve. Usually bioavailability stands for dose-corrected exposure relative to a reference, in per cent. As a reminder, the half-life is how long it takes for the measured level to halve.

Data set [1] is described as follows: Inhibition of glucose-stimulated insulin secretion in C57BL/6J mouse pancreatic islets at 50 nM after 1 hr by ELISA. In kind it is functional, Pancreatic islet. Further details: scale not given: the % may be the effect or the level left. In short, it runs like this:
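Islets isolated from normal C57BL/6J mice were incubated at basal (2 mM) and stimulatory (16 mM) glucose, and insulin secretion was measured. DMSO served as the negative control and GLP-1 at 10 nM as the positive control. n = 4.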
(In an ELISA, binding on a coated surface is turned into a signal by an enzyme label.)

A short description of data set [2]: Cmax in C57BL/6N mouse at 2 mg/kg, po. In kind it is ADME, organism-based. Further details: dose 2 mg/kg, route oral. As to conditions: in vivo.
Data set [3] is described as follows: Clearance in C57BL/6N mouse at 1 mg/kg, iv and 2 mg/kg, po. In kind it is ADME, organism-based. As to conditions: in vivo.
In data set [4] the target is Voltage-gated L-type calcium channel (Homo sapiens, UniProt Q13936+Q13698+Q01668+O60840). The data set is described as follows: Binding affinity to L-type calcium channel.
The nature of data set [5]: Oral bioavailability in C57BL/6N mouse at 2 mg/kg. In kind it is ADME, organism-based. As to conditions: in vivo.
For data set [6], the system named is Mus musculus. The data set is described as follows: Dose normalized AUC in C57BL/6N mouse at 2 mg/kg, po. In kind it is ADME, organism-based. Further details: dose 2 mg/kg, route oral. Conditions: in vivo.
A short description of data set [7]: Half life in C57BL/6N mouse at 1 mg/kg, iv and 2 mg/kg, po. In kind it is ADME, organism-based. Conditions: in vivo.
A short description of data set [8]: Volume of distribution at steady state in C57BL/6N mouse at 1 mg/kg, iv and 2 mg/kg, po. In kind it is ADME, organism-based. Conditions: in vivo, read-out: Vdss.
Data set [9] concerns the target T1, Somatostatin receptor type 3 (Homo sapiens, UniProt P32745). In kind it is functional, cell-based, CHO.
Data set [10] concerns the target Voltage-gated inwardly rectifying potassium channel KCNH2 (Homo sapiens, UniProt Q12809). The data set is described as follows: Displacement of [35S]MK499 from human Erg expressed in HEK293 cells after 60 mins by scintillation counting. In kind it is cell-based. A general note: In a radioligand displacement assay an active substance lowers the binding of a labelled ligand.

Data set [11] concerns the target T1, Somatostatin receptor type 3. The data set is described as follows: Displacement of [125I]SS-14 from human SST3 receptor expressed in CHO cells after 60 mins by scintillation counting. In kind it is cell-based.
Data set [12] can be described thus: Activation of glucose-stimulated insulin secretion in C57BL/6J mouse pancreatic islets at 10 nM after 1 hr by ELISA in presence of 16 mM glucose relative to DMSO. In kind it is functional. Conditions: Pancreatic islet. In short, it runs like this:
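Pancreatic islets were isolated from normal C57BL/6J mice. Insulin secretion was measured at 2 and 16 mM glucose. Treatments were test agent at 10 μM, octreotide at 50 nM, the two combined, DMSO as negative control and GLP-1 at 10 nM as positive control. n = 4.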

Calls of active or inactive are those of the source. The calls are words filed in the database; no cut-off is given here. Positions of bridges follow the written chain, without caps; N, C: chain ends. Non-standard residues stand in square brackets, D forms with d. Residues, ends and D or L forms follow the SMILES beside them. *: point of attachment. Threoninol(2S,3R) = C[C@@H](O)[C@H](CO)N*

Sequence of Voltage-gated inwardly rectifying potassium channel KCNH2 (Q12809 whole entry): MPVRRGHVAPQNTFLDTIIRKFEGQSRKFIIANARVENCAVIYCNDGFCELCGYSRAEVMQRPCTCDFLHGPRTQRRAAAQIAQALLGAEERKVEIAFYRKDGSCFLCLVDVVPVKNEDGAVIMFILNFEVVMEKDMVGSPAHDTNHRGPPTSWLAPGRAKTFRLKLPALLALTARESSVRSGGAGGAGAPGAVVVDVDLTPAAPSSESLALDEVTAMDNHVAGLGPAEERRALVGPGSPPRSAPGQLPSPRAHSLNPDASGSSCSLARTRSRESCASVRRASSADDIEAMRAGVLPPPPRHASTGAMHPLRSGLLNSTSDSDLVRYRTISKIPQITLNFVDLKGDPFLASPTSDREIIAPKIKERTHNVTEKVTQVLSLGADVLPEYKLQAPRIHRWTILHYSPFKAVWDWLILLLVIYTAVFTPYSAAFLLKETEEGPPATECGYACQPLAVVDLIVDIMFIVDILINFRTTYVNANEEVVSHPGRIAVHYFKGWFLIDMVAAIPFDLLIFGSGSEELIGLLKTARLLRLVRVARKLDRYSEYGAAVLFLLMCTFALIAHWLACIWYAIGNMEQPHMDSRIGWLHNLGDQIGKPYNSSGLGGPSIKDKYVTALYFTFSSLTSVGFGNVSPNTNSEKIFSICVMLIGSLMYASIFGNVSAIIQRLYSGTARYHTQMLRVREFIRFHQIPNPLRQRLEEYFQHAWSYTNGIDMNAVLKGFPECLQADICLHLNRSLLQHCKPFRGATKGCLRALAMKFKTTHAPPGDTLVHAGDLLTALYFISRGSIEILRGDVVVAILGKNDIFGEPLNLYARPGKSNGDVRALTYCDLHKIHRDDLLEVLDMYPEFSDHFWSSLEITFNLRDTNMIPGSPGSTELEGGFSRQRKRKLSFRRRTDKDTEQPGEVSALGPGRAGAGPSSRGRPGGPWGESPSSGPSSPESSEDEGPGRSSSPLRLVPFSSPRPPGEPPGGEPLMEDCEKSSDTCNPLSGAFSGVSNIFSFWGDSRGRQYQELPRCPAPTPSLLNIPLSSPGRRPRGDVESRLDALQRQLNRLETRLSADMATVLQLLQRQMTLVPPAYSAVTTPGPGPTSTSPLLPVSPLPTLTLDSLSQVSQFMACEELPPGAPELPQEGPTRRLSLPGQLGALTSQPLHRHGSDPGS
T1 sequence (P32745 whole entry): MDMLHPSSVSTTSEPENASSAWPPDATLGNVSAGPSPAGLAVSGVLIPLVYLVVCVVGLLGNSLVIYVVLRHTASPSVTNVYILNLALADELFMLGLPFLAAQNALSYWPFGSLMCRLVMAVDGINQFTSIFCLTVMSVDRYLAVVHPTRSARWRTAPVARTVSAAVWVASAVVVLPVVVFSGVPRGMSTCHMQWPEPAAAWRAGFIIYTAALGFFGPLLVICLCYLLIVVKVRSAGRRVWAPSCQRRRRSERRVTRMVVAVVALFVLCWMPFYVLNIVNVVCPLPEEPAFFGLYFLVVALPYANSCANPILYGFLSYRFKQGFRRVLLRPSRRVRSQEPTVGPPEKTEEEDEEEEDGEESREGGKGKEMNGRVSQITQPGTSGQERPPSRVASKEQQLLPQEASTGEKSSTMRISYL

Consider `C[C@@H](O)[C@H](CO)NC(=O)[C@@H]1CSSC[C@H](NC(=O)[C@H](N)Cc2ccccc2)C(=O)N[C@@H](Cc2ccccc2)C(=O)N[C@H](Cc2c[nH]c3ccccc23)C(=O)N[C@@H](CCCCN)C(=O)N[C@@H]([C@@H](C)O)C(=O)N1` (H-[dF]CF[dW]KTC-{Threoninol(2S,3R)}; disulfide 2-7), for which, in [1], the Activity was 39%.

The compound `c1ccc(-c2c[nH]c([C@H]3Cc4c([nH]c5ccccc45)C(C4CCCCC4)N3)n2)cc1` (stereo partly specified) came in with a Cmax in data set [2] of 60 nM. Also, the clearance in data set [3] amounted to 95 mL/min/kg. The IC50 in [4] came to 308 nM. In addition, in [5], the bioavailability was determined as 15%. In data set [6], this compound registered an AUC/dose of 0.07 µM·h/mg. Moreover, in [7], the half-life is 8.4 min. In [8], the Vd came to 8.1 L/kg.

With `[O-][S+]1CCC(C2N[C@@H](c3nc(-c4ccccc4)c[nH]3)Cc3c2[nH]c2ccccc32)CC1` (single isomer, unassigned; isomer 2), the IC50 in data set [9] is 24 nM; in data set [10], 100 nM; in data set [11], 21 nM.

`CCOCC1(COCC)N[C@@H](c2nc(-c3ccccc3)c[nH]2)Cc2c1[nH]c1ccccc21` displayed a Cmax in [2] of 130 nM. The clearance in [3] stood at 31 mL/min/kg. Further, the IC50 in [4] turned out to be 1526 nM. This compound showed a bioavailability in data set [5] of 4%. For the same compound, the AUC/dose in data set [6] amounted to 0.06 µM·h/mg. The compound also had a half-life in data set [7] of 32.4 min. The Vd in data set [8] is 0.7 L/kg.

For the compound `CCCCC1(CCCC)N[C@@H](c2nc(-c3ccccc3)c[nH]2)Cc2c1[nH]c1ccccc21`, the clearance in data set [3] was 126 mL/min/kg. Also, the IC50 in data set [4] amounted to 128 nM; in data set [10] it was 150 nM.

As to `[O-][S+]1CCC(C2N[C@@H](c3nc(-c4ccccc4)c[nH]3)Cc3c2[nH]c2ccccc32)CC1` (single isomer, unassigned; isomer 1), the IC50 in data set [9] is 380 nM; in data set [11] it was 220 nM.

Regarding `CC[C@H](C)[C@H](NC(=O)[C@H](Cc1ccccc1)NC(=O)[C@H](CCC(=O)O)NC(=O)[C@H](CCCCN)NC(=O)[C@H](C)NC(=O)[C@H](C)NC(=O)[C@H](CCC(N)=O)NC(=O)CNC(=O)[C@H](CCC(=O)O)NC(=O)[C@H](CC(C)C)NC(=O)[C@H](Cc1ccc(O)cc1)NC(=O)[C@H](CO)NC(=O)[C@H](CO)NC(=O)[C@@H](NC(=O)[C@H](CC(=O)O)NC(=O)[C@H](CO)NC(=O)[C@@H](NC(=O)[C@H](Cc1ccccc1)NC(=O)[C@@H](NC(=O)CNC(=O)[C@H](CCC(=O)O)NC(=O)[C@H](C)N[C@@H](Cc1cnc[nH]1)C(=O)O)[C@@H](C)O)[C@H](C)O)C(C)C)C(=O)N[C@@H](C)C(=O)N[C@@H](Cc1c[nH]c2ccccc12)C(=O)N[C@@H](CC(C)C)C(=O)N[C@H](C(=O)N[C@@H](CCCCN)C(=O)NCC(=O)N[C@@H](CCCNC(=N)N)C(N)=O)C(C)C`, in data set [12], the result was Active.

In the case of `O=S1(=O)CCC(C2N[C@@H](c3nc(-c4ccccc4)c[nH]3)Cc3c2[nH]c2ccccc32)CC1` (stereo partly specified), the IC50 in [9] was determined as 290 nM; in data set [10], 100 nM; in [11], 120 nM.

Turning to `CC(C)(C)OC(=O)N1CCC(C2N[C@@H](c3nc(-c4ccccc4)c[nH]3)Cc3c2[nH]c2ccccc32)CC1` (stereo partly specified), the IC50 is 1000 nM in data set [9] and 7 nM in data set [11].

With `CS(=O)(=O)N1CCC(C2N[C@@H](c3nc(-c4ccccc4)c[nH]3)Cc3c2[nH]c2ccccc32)CC1` (stereo partly specified), the IC50 in data set [11] was found to be 44 nM.

On to `COC(=O)N1CCC(C2N[C@@H](c3nc(-c4ccccc4)c[nH]3)Cc3c2[nH]c2ccccc32)CC1` (stereo partly specified), for which the IC50 in data set [9] stood at 66 nM; in data set [10], 700 nM; in [11], 4 nM.

`c1ccc(-c2c[nH]c([C@H]3Cc4c([nH]c5ccccc45)[C@H](C4CCOCC4)N3)n2)cc1`: the 50% inhibitory concentration (IC50) in data set [9] amounted to 1200 nM; in [11] it was 390 nM.

Consider `c1ccc(-c2c[nH]c([C@H]3Cc4c([nH]c5ccccc45)C(C4CCNCC4)N3)n2)cc1` (stereo partly specified), for which the IC50 was 220 nM in data set [9] and 63 nM in data set [11].

Take `CC(=O)N1CCC(C2N[C@@H](c3nc(-c4ccccc4)c[nH]3)Cc3c2[nH]c2ccccc32)CC1` (stereo partly specified): the IC50 stood at 46 nM in [9], 9800 nM in data set [10] and 16 nM in data set [11].

Regarding `CNC(=O)N1CCC(C2N[C@@H](c3nc(-c4ccccc4)c[nH]3)Cc3c2[nH]c2ccccc32)CC1` (stereo partly specified), the values for the IC50 in data set [9], in data set [10] and in data set [11] were 180 nM, 240 nM and 35 nM, respectively.

In the case of `c1ccc(-c2c[nH]c([C@H]3Cc4c([nH]c5ccccc45)C(C4CCSCC4)N3)n2)cc1` (stereo partly specified), the IC50 stood at 10 nM in [9], 120 nM in data set [10] and 1.7 nM in [11].
